According to ChEMBL document CHEMBL3525963, “Tissue distribution and elimination of [14C]apixaban in rats” (Drug Metab Dispos, 2011):

Assays:
Type in all cases: ADME, organism-based
Parameters in all cases: dose 5 mg/kg, dosed compound name [14C]-apixaban, route oral
Conditions in all cases: in vivo
[1] = system: Brain; experiment: Biodistribution in pregnant Sprague-Dawley rat brain at 5 mg/kg, po administered as single dose measured after 1 hr
[2] = system: Rattus norvegicus; experiment: Biodistribution in pregnant Sprague-Dawley rat amnion at 5 mg/kg, po administered as single dose measured after 4 hrs
[3] = system: Adrenal gland; experiment: Biodistribution in male Sprague-Dawley rat adrenal gland at 5 mg/kg, po administered as single dose measured after 8 hrs
Outline: (§1)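 [¹⁴C]Apixaban given by oral gavage at 5 mg/kg (100 μCi/kg) in 0.5% Tween 80 in Labrafil (1.0 mg/mL dosing solution) to rats fasted overnight through 4 h post-dose. One rat per time point; carcass frozen in hexane/dry ice. Quantitative whole-body autoradiography used 40 µm sagittal sections and a phosphor imaging plate calibrated with [¹⁴C]glucose standards (0.001–6.5 μCi/g). Read-out in µg eq apixaban/g; LLOQ 0.037 μg eq/g.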

[4] = system: Rattus norvegicus; experiment: Biodistribution in male Sprague-Dawley rat bone marrow at 5 mg/kg, po administered as single dose measured after 8 hrs
Outline: (§2)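 Fasted male rats, 225-252 g, received [14C]apixaban by single oral gavage at 100 μCi/kg in 0.5% Tween 80/Labrafil. One rat was killed per time point and the carcass frozen. Tissue radioactivity was quantified by QWBA (40 µm sagittal sections, phosphor plate, [14C]glucose calibration) as µg eq apixaban/g, with LLOQ 0.037 μg eq/g.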

[5] = system: Pancreas; experiment: Biodistribution in pregnant Sprague-Dawley rat pancreas at 5 mg/kg, po administered as single dose measured after 4 hrs
[6] = system: Rattus norvegicus; experiment: Biodistribution in fetal blood of pregnant Sprague-Dawley rat at 5 mg/kg, po administered as single dose measured after 48 hrs
Outline: (§3)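 Quantitative whole-body autoradiography was run after a single 5 mg/kg (100 μCi/kg) oral gavage to fasted female or pregnant SD rats, one rat per time point. Carcasses were frozen in hexane/dry ice, and 40 µm sagittal sections were dried at −20°C for at least 48 h. Sections were exposed to a phosphor plate alongside [14C]glucose standards (0.001–6.5 µCi/g). Results are µg eq/g, with LLOQ 0.037 µg eq/g.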

[7] = system: Adrenal gland; experiment: Biodistribution in male Sprague-Dawley rat adrenal gland at 5 mg/kg, po administered as single dose measured after 0.5 hrs; outline: as §1
[8] = system: Thymus; experiment: Biodistribution in male Sprague-Dawley rat thymus at 5 mg/kg, po administered as single dose measured after 24 hrs
Outline: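 Fasted male SD rats (225-252 g) each received one oral gavage dose of [14C]apixaban, 5 mg/kg (100 μCi/kg), in 0.5% Tween 80/Labrafil vehicle. One rat was killed per time point, from 0.5 to 168 h. Frozen carcasses were cut into 40 µm sagittal whole-body sections and read by QWBA phosphor imaging against [14C]glucose calibrants. Results are in µg apixaban eq/g; BLQ <0.037 µg eq/g.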

[9] = system: Spleen; experiment: Biodistribution in female Sprague-Dawley rat spleen at 5 mg/kg, po administered as single dose measured after 72 hrs; outline: as §3
[10] = system: Heart; experiment: Biodistribution in female Sprague-Dawley rat heart at 5 mg/kg, po administered as single dose measured after 4 hrs; outline: as §1
[11] = system: Rattus norvegicus; experiment: Biodistribution in pregnant Sprague-Dawley rat pituitary gland at 5 mg/kg, po administered as single dose measured after 0.5 hrs
[12] = system: Rattus norvegicus; experiment: Biodistribution in female Sprague-Dawley rat salivary gland at 5 mg/kg, po administered as single dose measured after 0.5 hrs
Outline: (§4)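 [14C]apixaban (20 μCi/mL in dosing solution) in 0.5% Tween 80 in Labrafil given by oral gavage to fasted female rats, 206-213 g, at 100 μCi/kg. One rat per time point was euthanized and snap-frozen. Sagittal 40 µm whole-body sections were read by QWBA phosphor imaging against [14C]glucose standards. Results are in µg eq apixaban/g, with LLOQ 0.037 μg eq/g.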

[13] = system: Blood; experiment: Biodistribution in male Sprague-Dawley rat blood at 5 mg/kg, po administered as single dose measured after 4 hrs; outline: as §1
[14] = system: Rattus norvegicus; experiment: Biodistribution in female Sprague-Dawley rat pituitary gland at 5 mg/kg, po administered as single dose measured after 0.5 hrs; outline: as §4
[15] = system: Liver; experiment: Biodistribution in female Sprague-Dawley rat liver at 5 mg/kg, po administered as single dose measured after 24 hrs; outline: as §1
[16] = system: Rattus norvegicus; experiment: Biodistribution in male Sprague-Dawley rat bone marrow at 5 mg/kg, po administered as single dose measured after 4 hrs; outline: as §2
[17] = system: Rattus norvegicus; experiment: Biodistribution in fetal kidney of pregnant Sprague-Dawley rat at 5 mg/kg, po administered as single dose measured after 0.5 hrs
Outline: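 Pregnant rats, 270-319 g and fasted overnight, received [14C]apixaban by oral gavage at 100 μCi/kg in 0.5% Tween 80/Labrafil. One dam per time point was euthanized and frozen in hexane/dry ice. Fetal tissue radioactivity was measured by QWBA on 40 µm sagittal sections calibrated with [14C]glucose standards. Values are in µg eq/g, with LLOQ 0.037 μg eq/g.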

[18] = system: Blood; experiment: Biodistribution in pregnant Sprague-Dawley rat blood at 5 mg/kg, po administered as single dose measured after 8 hrs
Outline: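 Fasted pregnant SD rats (n=6, 270-319 g) each received one oral gavage dose of [14C]apixaban, 5 mg/kg (100 μCi/kg), in 0.5% Tween 80/Labrafil. One rat was killed at each of 0.5, 1, 4, 8, 24 and 48 h. Carcasses were frozen in hexane/dry ice, cut into 40 µm sagittal sections, exposed to phosphor plates and quantified against [14C]glucose standards as µg eq/g. LLOQ was 0.037 µg eq/g.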

[19] = system: Rattus norvegicus; experiment: Biodistribution in pregnant Sprague-Dawley rat pituitary gland at 5 mg/kg, po administered as single dose measured after 24 hrs
Outline: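 Pregnant SD rats (270-319 g) were fasted overnight and given one oral gavage of 5 mg/kg (100 μCi/kg) in 0.5% Tween 80 in Labrafil. One rat was euthanized per time point (0.5, 1, 4, 8, 24, 48 h) and the carcass frozen. 40 µm sagittal sections were phosphor-imaged against [14C]glucose standards and results reported as µg eq/g; LLOQ 0.037 µg eq/g.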

[20] = system: Liver; experiment: Biodistribution in pregnant Sprague-Dawley rat liver at 5 mg/kg, po administered as single dose measured after 8 hrs
[21] = system: Rattus norvegicus; experiment: Biodistribution in pregnant Sprague-Dawley rat pituitary gland at 5 mg/kg, po administered as single dose measured after 1 hr
[22] = system: Adrenal gland; experiment: Biodistribution in female Sprague-Dawley rat adrenal gland at 5 mg/kg, po administered as single dose measured after 72 hrs; outline: as §3
[23] = system: Rattus norvegicus; experiment: Biodistribution in pregnant Sprague-Dawley rat amnion at 5 mg/kg, po administered as single dose measured after 8 hrs
[24] = system: Rattus norvegicus; experiment: Biodistribution in male Sprague-Dawley rat pituitary gland at 5 mg/kg, po administered as single dose measured after 0.5 hrs
[25] = system: Blood; experiment: Biodistribution in female Sprague-Dawley rat blood at 5 mg/kg, po administered as single dose measured after 24 hrs; outline: as §3
[26] = system: Thymus; experiment: Biodistribution in male Sprague-Dawley rat thymus at 5 mg/kg, po administered as single dose measured after 4 hrs
[27] = system: Liver; experiment: Biodistribution in female Sprague-Dawley rat liver at 5 mg/kg, po administered as single dose measured after 8 hrs; outline: as §1

COc1ccc(-n2nc(C(N)=O)c3c2C(=O)N(c2ccc(N4CCCC[14C]4=O)cc2)CC3)cc1
Radiolabel recovery [1]: 0.06 ugequiv/g
Radiolabel recovery [2]: 11.24 ugequiv/g
Radiolabel recovery [3]: 0.17 ugequiv/g
Radiolabel recovery [4]: 0.07 ugequiv/g
Radiolabel recovery [5]: 0.99 ugequiv/g
Radiolabel recovery [6]: Not detected assumed BLQ
Radiolabel recovery [7]: 0.59 ugequiv/g
Radiolabel recovery [8]: Not detected assumed BLQ
Radiolabel recovery [9]: Not detected assumed BLQ
Radiolabel recovery [10]: 0.51 ugequiv/g
Radiolabel recovery [11]: 0.72 ugequiv/g
Radiolabel recovery [12]: 0.28 ugequiv/g
Radiolabel recovery [13]: 0.6 ugequiv/g
Radiolabel recovery [14]: 0.43 ugequiv/g
Radiolabel recovery [15]: < 0.037 ugequiv/g
Radiolabel recovery [16]: 0.32 ugequiv/g
Radiolabel recovery [17]: 0.24 ugequiv/g
Radiolabel recovery [18]: 0.09 ugequiv/g
Radiolabel recovery [19]: Not sampled as not visualised in autoradiograph
Radiolabel recovery [20]: 0.65 ugequiv/g
Radiolabel recovery [21]: 0.93 ugequiv/g
Radiolabel recovery [22]: Not detected assumed BLQ
Radiolabel recovery [23]: 2.12 ugequiv/g
Radiolabel recovery [24]: 0.26 ugequiv/g
Radiolabel recovery [25]: Not detected assumed BLQ
Radiolabel recovery [26]: 0.23 ugequiv/g
Radiolabel recovery [27]: 1.12 ugequiv/g
